Reference: ChEMBL document CHEMBL1221398, “Chemical constituents of the deep reef caribbean sponges Plakortis angulospiculatus and Plakortis halichondrioides and their anti-inflammatory activities” (J Nat Prod, 2010)
The source made the active and inactive calls. The rule behind the calls is not given here.

System: not listed separately
Experiment: Inhibition of NF-kappaB-mediaated transcription in human SW1353 cells by reporter gene assay
Type: cell-based
Settings: Homo sapiens, SW1353; read-out: IC50
Summary of the method: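 Luciferase reporter gene assay for NF-κB-mediated transcription in SW 1353 cells, with parthenolide as positive control. A luciferase construct carrying SP-1 binding sites served as a control for nonspecific transcription inhibition.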

Row | Compound | IC50
1 | CC1=C[C@](C)(/C=C/C=C/c2ccccc2)[C@](C)(C(=O)O)[C@H]2C(C)=C[C@@H](C)[C@H]12 [22,27-DINOR-ZYGGOMPHIC ACID B] | 27.9 µM
2 | CCC(O)/C(C)=C/C(C)C(O)/C(C)=C/C(C)=C/C(C)/C=C/c1ccccc1 (centres undefined) | 25.6 µM
3 | CCC1=C[C@@H](C)[C@@H]2C(C)=C[C@](C)(/C=C(C)/C=C/c3ccccc3)[C@](C)(C(=O)O)[C@@H]12 [ZYGGOMPHIC ACID B] | 25.8 µM
4 | CC1=C[C@](C)(/C=C(C)/C=C/c2ccccc2)[C@](C)(C(=O)O)[C@H]2C(C)=C[C@@H](C)[C@H]12 [27-NOR-ZYGGOMPHIC ACID B] | 2.28 µM
5 | CCC1=C[C@@H](C)[C@@H]2C(C)=C[C@@](/C=C/c3ccccc3)(CC)[C@](C)(C(=O)O)[C@@H]12 [24-NOR-SPICULOIC ACID B] | 0.47 µM
6 | C=C1C(=O)O[C@@H]2C3O[C@]3(C)CC/C=C(\C)CC[C@@H]12 (some centres undefined) | 3.3 µM
7 | CCC1=C[C@@](/C=C/c2ccccc2)(CC)[C@](C)(C(=O)O)[C@H]2C(CC)=C[C@@H](C)[C@H]12 [SPICULOIC ACID B] | 27.2 µM

Same assay, conditions: sw1353

Row | Compound | IC50
8 | CCC1=C[C@@H](C)[C@@H]2C(C)=C[C@](C)(/C=C/C=C/c3ccccc3)[C@](C)(C(=O)O)[C@@H]12 [22-NOR-ZYGGOMPHIC ACID B] | Not Active

System: not listed separately
Experiment: Inhibition of LPS-induced NOS activity in mouse RAW264.7 cells
Type: cell-based
Settings: not given
Summary of the method: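 Mouse RAW 264.7 macrophages were stimulated with LPS. iNOS activity was read as the decrease in nitrite production relative to untreated vehicle controls, with L-NMMA as positive control. Compounds were tested up to 25 µg/mL.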

Row | Compound | IC50
9 | CCC1=C[C@@](/C=C/c2ccccc2)(CC)[C@](C)(C(=O)O)[C@H]2C(CC)=C[C@@H](C)[C@H]12 [SPICULOIC ACID B] | Not Active

Same assay, conditions: read-out: IC50

Row | Compound | IC50
10 | CC1=C[C@](C)(/C=C/C=C/c2ccccc2)[C@](C)(C(=O)O)[C@H]2C(C)=C[C@@H](C)[C@H]12 [22,27-DINOR-ZYGGOMPHIC ACID B] | 30.4 µM
11 | CCC1=C[C@@H](C)[C@@H]2C(C)=C[C@](C)(/C=C/C=C/c3ccccc3)[C@](C)(C(=O)O)[C@@H]12 [22-NOR-ZYGGOMPHIC ACID B] | 19.9 µM
12 | CNC(=N)NCCC[C@H](N)C(=O)O [TILARGININE] | > 101 µM
13 | CCC(O)/C(C)=C/C(C)C(O)/C(C)=C/C(C)=C/C(C)/C=C/c1ccccc1 (centres undefined) | 64.1 µM
14 | CCC1=C[C@@H](C)[C@@H]2C(C)=C[C@](C)(/C=C(C)/C=C/c3ccccc3)[C@](C)(C(=O)O)[C@@H]12 [ZYGGOMPHIC ACID B] | > 64.1 µM
15 | CC1=C[C@](C)(/C=C(C)/C=C/c2ccccc2)[C@](C)(C(=O)O)[C@H]2C(C)=C[C@@H](C)[C@H]12 [27-NOR-ZYGGOMPHIC ACID B] | 18.6 µM
16 | CCC1=C[C@@H](C)[C@@H]2C(C)=C[C@@](/C=C/c3ccccc3)(CC)[C@](C)(C(=O)O)[C@@H]12 [24-NOR-SPICULOIC ACID B] | 54.9 µM

System: HL-60
Experiment: Cytotoxicity against human HL60 cells up to 25 ug/mL
Settings: not given

Row | Compound | Activity
17 | CC1=C[C@](C)(/C=C/C=C/c2ccccc2)[C@](C)(C(=O)O)[C@H]2C(C)=C[C@@H](C)[C@H]12 [22,27-DINOR-ZYGGOMPHIC ACID B] | Non-toxic
18 | CCC1=C[C@@H](C)[C@@H]2C(C)=C[C@](C)(/C=C/C=C/c3ccccc3)[C@](C)(C(=O)O)[C@@H]12 [22-NOR-ZYGGOMPHIC ACID B] | Non-toxic
19 | CNC(=N)NCCC[C@H](N)C(=O)O [TILARGININE] | Non-toxic
20 | CCC(O)/C(C)=C/C(C)C(O)/C(C)=C/C(C)=C/C(C)/C=C/c1ccccc1 (centres undefined) | Non-toxic
21 | CCC1=C[C@@H](C)[C@@H]2C(C)=C[C@](C)(/C=C(C)/C=C/c3ccccc3)[C@](C)(C(=O)O)[C@@H]12 [ZYGGOMPHIC ACID B] | Non-toxic
22 | CC1=C[C@](C)(/C=C(C)/C=C/c2ccccc2)[C@](C)(C(=O)O)[C@H]2C(C)=C[C@@H](C)[C@H]12 [27-NOR-ZYGGOMPHIC ACID B] | Non-toxic
23 | CC(=O)/C=C(/C)C(=O)/C(C)=C/C(C)=C/C(C)/C=C/c1ccccc1 (centres undefined) | Non-toxic
24 | CCC1=C[C@@H](C)[C@@H]2C(C)=C[C@@](/C=C/c3ccccc3)(CC)[C@](C)(C(=O)O)[C@@H]12 [24-NOR-SPICULOIC ACID B] | Non-toxic
25 | CC(=O)C/C(C)=C/C(C)/C=C/c1ccccc1 (centres undefined) | Non-toxic
26 | C=C1C(=O)O[C@@H]2C3O[C@]3(C)CC/C=C(\C)CC[C@@H]12 (some centres undefined) | Non-toxic
27 | CCC1=C[C@@](/C=C/c2ccccc2)(CC)[C@](C)(C(=O)O)[C@H]2C(CC)=C[C@@H](C)[C@H]12 [SPICULOIC ACID B] | Non-toxic

System: RAW264.7
Experiment: Cytotoxicity against mouse RAW264.7 cells up to 25 ug/mL
Settings: not given

Row | Compound | Activity
28 | CC1=C[C@](C)(/C=C/C=C/c2ccccc2)[C@](C)(C(=O)O)[C@H]2C(C)=C[C@@H](C)[C@H]12 [22,27-DINOR-ZYGGOMPHIC ACID B] | Non-toxic
29 | CCC1=C[C@@H](C)[C@@H]2C(C)=C[C@](C)(/C=C/C=C/c3ccccc3)[C@](C)(C(=O)O)[C@@H]12 [22-NOR-ZYGGOMPHIC ACID B] | Non-toxic
30 | CNC(=N)NCCC[C@H](N)C(=O)O [TILARGININE] | Non-toxic
31 | CCC(O)/C(C)=C/C(C)C(O)/C(C)=C/C(C)=C/C(C)/C=C/c1ccccc1 (centres undefined) | Non-toxic
32 | CCC1=C[C@@H](C)[C@@H]2C(C)=C[C@](C)(/C=C(C)/C=C/c3ccccc3)[C@](C)(C(=O)O)[C@@H]12 [ZYGGOMPHIC ACID B] | Non-toxic
33 | CC1=C[C@](C)(/C=C(C)/C=C/c2ccccc2)[C@](C)(C(=O)O)[C@H]2C(C)=C[C@@H](C)[C@H]12 [27-NOR-ZYGGOMPHIC ACID B] | Non-toxic
34 | CC(=O)/C=C(/C)C(=O)/C(C)=C/C(C)=C/C(C)/C=C/c1ccccc1 (centres undefined) | Non-toxic
35 | CCC1=C[C@@H](C)[C@@H]2C(C)=C[C@@](/C=C/c3ccccc3)(CC)[C@](C)(C(=O)O)[C@@H]12 [24-NOR-SPICULOIC ACID B] | Non-toxic
36 | CC(=O)C/C(C)=C/C(C)/C=C/c1ccccc1 (centres undefined) | Non-toxic
37 | C=C1C(=O)O[C@@H]2C3O[C@]3(C)CC/C=C(\C)CC[C@@H]12 (some centres undefined) | Non-toxic
38 | CCC1=C[C@@](/C=C/c2ccccc2)(CC)[C@](C)(C(=O)O)[C@H]2C(CC)=C[C@@H](C)[C@H]12 [SPICULOIC ACID B] | Non-toxic

System: HL-60
Experiment: Antioxidant activity against PMA-treated human HL60 cells assessed as inhibition of ROS generation
Settings: not given

Row | Compound | Activity
39 | CC1=C[C@](C)(/C=C/C=C/c2ccccc2)[C@](C)(C(=O)O)[C@H]2C(C)=C[C@@H](C)[C@H]12 [22,27-DINOR-ZYGGOMPHIC ACID B] | inactive
40 | CCC1=C[C@@H](C)[C@@H]2C(C)=C[C@](C)(/C=C/C=C/c3ccccc3)[C@](C)(C(=O)O)[C@@H]12 [22-NOR-ZYGGOMPHIC ACID B] | inactive
41 | CNC(=N)NCCC[C@H](N)C(=O)O [TILARGININE] | inactive
42 | CCC(O)/C(C)=C/C(C)C(O)/C(C)=C/C(C)=C/C(C)/C=C/c1ccccc1 (centres undefined) | inactive
43 | CCC1=C[C@@H](C)[C@@H]2C(C)=C[C@](C)(/C=C(C)/C=C/c3ccccc3)[C@](C)(C(=O)O)[C@@H]12 [ZYGGOMPHIC ACID B] | inactive
44 | CC1=C[C@](C)(/C=C(C)/C=C/c2ccccc2)[C@](C)(C(=O)O)[C@H]2C(C)=C[C@@H](C)[C@H]12 [27-NOR-ZYGGOMPHIC ACID B] | inactive
45 | CC(=O)/C=C(/C)C(=O)/C(C)=C/C(C)=C/C(C)/C=C/c1ccccc1 (centres undefined) | inactive
46 | CCC1=C[C@@H](C)[C@@H]2C(C)=C[C@@](/C=C/c3ccccc3)(CC)[C@](C)(C(=O)O)[C@@H]12 [24-NOR-SPICULOIC ACID B] | inactive
47 | CC(=O)C/C(C)=C/C(C)/C=C/c1ccccc1 (centres undefined) | inactive
48 | C=C1C(=O)O[C@@H]2C3O[C@]3(C)CC/C=C(\C)CC[C@@H]12 (some centres undefined) | inactive
49 | CCC1=C[C@@](/C=C/c2ccccc2)(CC)[C@](C)(C(=O)O)[C@H]2C(CC)=C[C@@H](C)[C@H]12 [SPICULOIC ACID B] | inactive
